Data taken from ChEMBL document CHEMBL4715833, “Design, synthesis, in-vitro, in-vivo and in-silico studies of pyrrolidine-2,5-dione derivatives as multitarget anti-inflammatory agents” (Eur J Med Chem, 2020).

Legend:
[1] = Acute toxicity in Swiss albino mouse assessed as clinical changes in respiratory rate at 1000 mg/kg, ip administered as single dose measured after 4 hrs; assay type: organism-based; details: in vivo
Method in brief: (§1)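 Swiss albino mice of either sex (30-35 g), kept at 22-25 °C on a 12 h light/dark cycle with free food and water. Single i.p. dose; controls received normal saline 10 mL/kg. Animals were watched at random for allergic or abnormal behavioural signs during the first 4 h.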

[2] = Acute toxicity in Swiss albino mouse assessed as convulsion at 1000 mg/kg, ip administered as single dose measured after 4 hrs; assay type: organism-based; details: in vivo; method in brief: as §1
[3] = tested on: Mus musculus; experiment: Antiinflammatory activity against carrageenan-induced paw edema in Swiss mouse assessed as inhibition of paw edema at 25 mg/kg administered 30 mins prior to carrageenan challenge and measured after 5 hrs by […]-method (reference value: 7.31 +/- 3.204%); assay type: functional; details: time 5.5 hrs
[4] = Acute toxicity in ip dosed Swiss albino mouse assessed as mortality administered as single dose; assay type: organism-based; details: in vivo
Method in brief: (§2)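 Swiss albino mice of either sex (30-35 g), housed at 22-25 °C with 12 h light/dark and free food and water. Single i.p. dose; the saline control got 10 mL/kg. Deaths were counted 24 h after dosing. Dose table lists groups of 8 male and 8 female mice given 5 to 2000 mg/kg.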

[5] = tested on: Mus musculus; experiment: Antiinflammatory activity against carrageenan-induced paw edema in Swiss mouse assessed as inhibition of paw edema at 100 mg/kg administered 30 mins prior to carrageenan challenge and measured after 3 hrs by […]-method (reference value: 11.41 +/- 3.069%); assay type: functional; details: time 3.5 hrs
[6] = tested on: Mus musculus; experiment: Antiinflammatory activity against carrageenan-induced paw edema in Swiss mouse assessed as inhibition of paw edema at 50 mg/kg administered 30 mins prior to carrageenan challenge and measured after 3 hrs by […]-method (reference value: 11.41 +/- 3.069%); assay type: functional; details: time 3.5 hrs
[7] = Acute toxicity in Swiss albino mouse assessed as clinical changes in urinary incontinence at 1000 mg/kg, ip administered as single dose measured after 4 hrs; assay type: organism-based; details: in vivo; method in brief: as §1
[8] = tested on: Mus musculus; experiment: Antiinflammatory activity against carrageenan-induced paw edema in Swiss mouse assessed as inhibition of paw edema at 25 mg/kg administered 30 mins prior to carrageenan challenge and measured after 2 hrs by […]-method (reference value: 7.39 +/- 2.475%); assay type: functional; details: time 2.5 hrs
[9] = Acute toxicity in Swiss albino mouse assessed as change in clinical sign of eyes at 1000 mg/kg, ip administered as single dose measured after 4 hrs; assay type: organism-based; details: in vivo; method in brief: as §1
[10] = Acute toxicity in Swiss albino mouse assessed as change in clinical sign of mucus membrane at 1000 mg/kg, ip administered as single dose measured after 4 hrs; assay type: organism-based; details: in vivo; method in brief: as §1
[11] = Acute toxicity in Swiss albino mouse assessed as clinical changes in defecation at 1000 mg/kg, ip administered as single dose measured after 4 hrs; assay type: organism-based; details: in vivo; method in brief: as §1
[12] = tested on: Mus musculus; experiment: Antiinflammatory activity against carrageenan-induced paw edema in Swiss mouse assessed as inhibition of paw edema at 100 mg/kg administered 30 mins prior to carrageenan challenge and measured after 1 hr by […]-method (reference value: 7.66 +/- 3.753%); assay type: functional; details: 1.5 h, time 90 min
[13] = tested on: Mus musculus; experiment: Antiinflammatory activity in ip dosed leukotriene-induced paw edema in Balb/c mouse assessed as inhibition of paw edema administered 1 hr prior to leukotriene challenge and measured up to 5 hrs; assay type: functional, organism-based; details: time 2-6 hrs
Method in brief: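 BALB/c mice of either sex (30–35 g), 8 per group, dosed i.p. with 10% DMSO, reference drug or compound (100 mg/kg). After 1 h, subplantar irritant: PGE2 0.01 µg/ml, bradykinin 20 µg/ml, histamine 0.1 ml of 1 mg/ml, or leukotriene 10 µg/ml.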

[14] = tested on: Mus musculus; experiment: Antiinflammatory activity against carrageenan-induced paw edema in Swiss mouse assessed as inhibition of paw edema at 50 mg/kg administered 30 mins prior to carrageenan challenge and measured after 5 hrs by […]-method (reference value: 7.31 +/- 3.204%); assay type: functional; details: time 5.5 hrs
[15] = tested on: Mus musculus; experiment: Antiinflammatory activity against carrageenan-induced paw edema in Swiss mouse assessed as inhibition of paw edema at 100 mg/kg administered 30 mins prior to carrageenan challenge and measured after 2 hrs by […]-method (reference value: 7.39 +/- 2.475%); assay type: functional; details: time 2.5 hrs
[16] = species on record: Homo sapiens; experiment: Selectivity index, ratio of IC50 for sheep COX1 to IC50 for recombinant human COX2 expressed in baculovirus infected Sf21 cells
Method in brief: (§3)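 Enzymes activated for 5 min on ice with cofactor solution of 0.9 mM glutathione, hematin and 0.24 mM TMPD in 0.1 M Tris-HCl pH 8.0; COX-2 at 300 units/ml. Reaction started with 30 mM arachidonic acid stock, run 5 min, absorbance read at 570 nm. IC50 taken from inhibition-vs-concentration plots as means of three determinations. SI = IC50(COX-1)/IC50(COX-2).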

[17] = target: T1, Prostaglandin G/H synthase 1 (Ovis aries, UniProt P05979); experiment: Inhibition of sheep COX1 using arachidonic acid as substrate preincubated for 5 mins followed by substrate addition and measured after 5 mins by UV-visible spectrophotometric method; method in brief: as §3
T1 sequence (P05979 whole entry): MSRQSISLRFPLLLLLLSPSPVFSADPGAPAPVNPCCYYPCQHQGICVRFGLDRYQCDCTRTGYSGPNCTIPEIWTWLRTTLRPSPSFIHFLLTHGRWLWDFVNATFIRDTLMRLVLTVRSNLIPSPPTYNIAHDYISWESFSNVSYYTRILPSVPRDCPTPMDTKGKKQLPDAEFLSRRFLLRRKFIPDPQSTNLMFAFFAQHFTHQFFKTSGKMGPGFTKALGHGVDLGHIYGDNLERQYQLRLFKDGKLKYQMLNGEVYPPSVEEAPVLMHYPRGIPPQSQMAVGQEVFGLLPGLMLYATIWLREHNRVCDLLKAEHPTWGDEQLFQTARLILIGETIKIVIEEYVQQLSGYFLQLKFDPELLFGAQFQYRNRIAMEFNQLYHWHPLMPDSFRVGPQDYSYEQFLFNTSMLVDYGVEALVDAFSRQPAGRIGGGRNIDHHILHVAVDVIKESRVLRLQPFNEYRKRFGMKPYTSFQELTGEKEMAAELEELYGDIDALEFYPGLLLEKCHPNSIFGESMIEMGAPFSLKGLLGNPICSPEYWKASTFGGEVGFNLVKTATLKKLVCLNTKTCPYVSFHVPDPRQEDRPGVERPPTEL

[18] = tested on: Mus musculus; experiment: Antiinflammatory activity against carrageenan-induced paw edema in Swiss mouse assessed as inhibition of paw edema at 50 mg/kg administered 30 mins prior to carrageenan challenge and measured after 1 hr by […]-method (reference value: 7.66 +/- 3.753%); assay type: functional; details: 1.5 h, time 90 min
[19] = Acute toxicity in Swiss albino mouse assessed as mortality at 1000 mg/kg, ip administered as single dose measured after 24 hrs; assay type: organism-based; details: in vivo; method in brief: as §2
[20] = tested on: Mus musculus; experiment: Antiinflammatory activity against carrageenan-induced paw edema in Swiss mouse assessed as inhibition of paw edema at 25 mg/kg administered 30 mins prior to carrageenan challenge and measured after 1 hr by […]-method (reference value: 7.66 +/- 3.753%); assay type: functional; details: 1.5 h, time 90 min
[21] = tested on: Mus musculus; experiment: Antiinflammatory activity against carrageenan-induced paw edema in Swiss mouse assessed as inhibition of paw edema at 25 mg/kg administered 30 mins prior to carrageenan challenge and measured after 3 hrs by […]-method (reference value: 11.41 +/- 3.069%); assay type: functional; details: time 3.5 hrs

Compound	Activity [1]	Activity [2]	inhibition in vivo at 25 mg/kg [3]	LD50 [4]	inhibition in vivo at 100 mg/kg [5]	inhibition in vivo at 50 mg/kg [6]	Activity [7]	inhibition in vivo at 25 mg/kg [8]	Activity [9]	Activity [10]	Activity [11]	inhibition in vivo at 100 mg/kg [12]	inhibition [13]	inhibition in vivo at 50 mg/kg [14]	inhibition in vivo at 100 mg/kg [15]	Ratio IC50 [16]	IC50 [17]	inhibition in vivo at 50 mg/kg [18]	Activity [19]	inhibition in vivo at 25 mg/kg [20]	further results
Cc1ccc(C(=O)CC2CC(=O)N(c3ccc(S(N)(=O)=O)cc3)C2=O)cc1 (configuration not stated)	Non-Toxic	Non-Toxic	56.6%	1000 mg/kg	61.6%	54.2%	Non-Toxic	53%	Non-Toxic	Non-Toxic	Non-Toxic	55.2%	Dose-dependent effect	59.3%	63.8%	31.5	30.9 µM	51.5%	Non-Toxic	45.6%	inhibition in vivo at 25 mg/kg [21]: 51.5%
O=C1CCCCC1C1CC(=O)N(Cc2ccccc2)C1=O (configuration not stated)	Non-Toxic	Non-Toxic	23.4%	1000 mg/kg	51.6%	41.1%	Non-Toxic	28.3%	Non-Toxic	Non-Toxic	Non-Toxic	44.7%	Dose-dependent effect	47.8%	49.6%	3.13	62.6 µM	34.5%	Non-Toxic	24.3%	inhibition in vivo at 25 mg/kg [21]: 23.3%
